Legend:
[1] = test system: Vero; test: Concentration of compound required to reduce by 50% the number of polio virus plaques in vero cells; format: functional; details: Chlorocebus sabaeus, read-out: ED50 (the source's name)
[2] = test system: C8166; test: Effective dose which reduces the HIV-1 yield in C8166 cells by 90%; format: functional, Homo sapiens
Outline: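 C8166 cells at 1×10^8/mL infected with 1×10^5 CCID50 HIV-1 (from H9/IIIB supernatants) for 2 h at 37 °C, washed three times, then resuspended at 1×10^5/mL with compound for 3 days. Virus yield was measured by limiting-dilution end-point titration on C8166 (1:2 dilutions, four wells each, syncytia scored after 4 days, Reed–Muench CCID50/mL).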

[3] = test system: Vero; test: Concentration of compound required to reduce by 50% the number of african swine fever virus (ASFV) plaques in vero cells; format: functional; details: Chlorocebus sabaeus, read-out: ED50 (the source's name)
[4] = test system: L1210; test: Compound concentration required to reduce by 50% the number of murine lymphocytic leukemia (L1210) cells after three cell cycles; format: functional; details: Mus musculus, read-out: ID50 (the source's name)
Outline: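 Mouse L1210 leukemia cells seeded at 1×10^5 cells/mL in RPMI-1640 with 10% FCS. Exposed to graded compound concentrations at 37 °C for 36 h, then counted on a Coulter counter. Growth is taken as a percentage of untreated controls, and the 50% dose is found by linear regression. Mean of three experiments.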

[5] = test system: Raji; test: Compound concentration required to reduce by 50% the number of human B (Raji)cells after three cell cycles; format: functional; details: read-out: ID50 (the source's name)
Outline: (§1)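 Suspension cultures seeded at 1×10^5 cells/mL in RPMI-1640 with 10% FCS. Grown with a range of compound concentrations at 37 °C for 72 h, then counted on a Coulter counter. Growth is expressed as a percentage of untreated controls, and the 50% inhibitory dose is taken by linear regression. Mean of three separate experiments.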

[6] = test system: Vero; test: Concentration of compound required to reduce by 50% the number of coxsackie virus plaques in vero cells; format: functional; details: Chlorocebus sabaeus, read-out: ED50 (the source's name)
[7] = test system: H9; test: Compound concentration required to reduce by 50% the number of H9 cells chronically infected with the HIV-1 (H9/IIIB) after three cell cycles; format: functional; details: Homo sapiens, read-out: ID50 (the source's name); outline: as §1
[8] = Compound concentration required to reduce by 50% the number of T-H9 lymphoblastoid cells after three cell cycles; format: functional; details: Homo sapiens; read-out: ID50 (the source's name); outline: as §1
[9] = Compound concentration required to reduce by 50% the number of T-MT4 lymphoblastoid cells after three cell cycles; format: functional; details: Homo sapiens; read-out: ID50 (the source's name); outline: as §1
[10] = test system: Vero; test: Concentration of compound required to reduce by 50% the number of herpes simplex virus (HSV-1) plaques in vero cells; format: functional; details: Chlorocebus sabaeus, read-out: ED50 (the source's name)
[11] = Compound concentration required to reduce by 50% the number of T-C8166 lymphoblastoid cells after three cell cycles; format: functional; details: Homo sapiens; read-out: ID50 (the source's name); outline: as §1
[12] = test system: Vero; test: Compound concentration required to reduce by 50% the number of fibroblast-like cells (Vero) after three cell cycles; format: functional; details: Chlorocebus sabaeus, read-out: ID50 (the source's name)
Outline: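 Vero monolayers seeded at 1×10^5 cells/mL in DMEM with 10% newborn calf serum and left to adhere overnight. Medium with various compound concentrations was then added for 3 days at 37 °C. Cells were trypsinized and counted on a Coulter counter. The 50% dose comes from linear regression of percent growth against untreated controls. Mean of three experiments.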

[13] = test system: Vero; test: Concentration of compound required to reduce by 50% the number of vesicular stomatitis virus (VSV) plaques in vero cells; format: functional; details: Chlorocebus sabaeus, read-out: ED50 (the source's name)

NC(=O)c1nn([C@@H]2O[C@H](CO)[C@@H](O)[C@H]2O)cc1I
EC50 [1]: > 1350 µM | ED90 [2]: 20 µM | EC50 [3]: > 1350 µM | IC50 [4]: > 1350 µM | IC50 [5]: > 1350 µM | EC50 [6]: 120 µM | IC50 [7]: 20 µM | IC50 [8]: 40 µM | IC50 [9]: 27 µM | EC50 [10]: > 1350 µM | IC50 [11]: 8 µM | IC50 [12]: > 1350 µM | EC50 [13]: > 1350 µM

NC(=O)c1nn(C2O[C@H](CO)[C@@H](O)[C@H]2O)cc1N (stereo partly specified)
EC50 [1]: > 1830 µM | ED90 [2]: >320 µM | EC50 [3]: > 1830 µM | IC50 [4]: > 1830 µM | IC50 [5]: 1280 µM | EC50 [6]: > 1830 µM | IC50 [7]: 550 µM | IC50 [8]: 580 µM | IC50 [9]: 470 µM | EC50 [10]: > 1830 µM | IC50 [11]: 320 µM | IC50 [12]: > 1830 µM | EC50 [13]: > 1830 µM

CCCCCn1nnc2c(C)nn(C3O[C@H](CO)[C@@H](O)[C@H]3O)c2c1=O (stereo partly specified)
EC50 [1]: > 1400 µM | ED90 [2]: >200 µM | EC50 [3]: > 1400 µM | IC50 [4]: > 1400 µM | IC50 [5]: 1400 µM | EC50 [6]: > 1400 µM | IC50 [8]: 710 µM | IC50 [9]: 540 µM | EC50 [10]: > 1400 µM | IC50 [11]: 280 µM | IC50 [12]: > 1400 µM | EC50 [13]: > 1400 µM

NC(=O)c1nn(C2O[C@H](CO)[C@@H](O)[C@H]2O)cc1[N+](=O)[O-] (stereo partly specified)
EC50 [1]: > 1730 µM | ED90 [2]: 25.4 µM | EC50 [3]: > 1730 µM | IC50 [4]: > 1730 µM | IC50 [5]: > 1730 µM | EC50 [6]: > 1730 µM | IC50 [7]: > 1730 µM | IC50 [8]: > 1730 µM | IC50 [9]: 80 µM | EC50 [10]: > 1730 µM | IC50 [11]: 12 µM | IC50 [12]: > 1730 µM | EC50 [13]: > 1730 µM

NC(=O)c1ccn(C2O[C@H](CO)[C@@H](O)[C@H]2O)n1 (stereo partly specified)
EC50 [1]: > 2050 µM | ED90 [2]: >900 µM | EC50 [3]: > 2050 µM | IC50 [4]: > 1030 µM | IC50 [5]: 1030 µM | EC50 [6]: > 2050 µM | IC50 [7]: > 1030 µM | IC50 [8]: 1030 µM | IC50 [9]: > 1030 µM | EC50 [10]: > 2050 µM | IC50 [11]: 900 µM | IC50 [12]: > 1030 µM | EC50 [13]: > 2050 µM

Cc1c(N)c(C(N)=O)nn1C1O[C@H](CO)[C@@H](O)[C@H]1O (stereo partly specified)
EC50 [1]: > 1840 µM | ED90 [2]: >1840 µM | EC50 [3]: > 1840 µM | IC50 [4]: > 1840 µM | IC50 [5]: > 1840 µM | EC50 [6]: > 1840 µM | IC50 [7]: > 1840 µM | IC50 [8]: > 1840 µM | IC50 [9]: > 1840 µM | EC50 [10]: > 1840 µM | IC50 [11]: > 1840 µM | IC50 [12]: > 1840 µM | EC50 [13]: > 1840 µM

NC(=O)c1nn(C2O[C@H](CO)[C@@H](O)[C@H]2O)cc1Br (stereo partly specified)
EC50 [1]: > 1550 µM | ED90 [2]: 12.2 µM | EC50 [3]: > 1550 µM | IC50 [4]: > 1550 µM | IC50 [5]: > 1550 µM | EC50 [6]: > 1550 µM | IC50 [7]: 50 µM | IC50 [8]: 50 µM | IC50 [9]: 20 µM | EC50 [10]: > 1550 µM | IC50 [11]: 4 µM | IC50 [12]: > 1550 µM | EC50 [13]: > 1550 µM

Cc1c([N+](=O)[O-])c(C(N)=O)nn1C1O[C@H](CO)[C@@H](O)[C@H]1O (stereo partly specified)
EC50 [1]: > 1650 µM | ED90 [2]: >1650 µM | EC50 [3]: > 1650 µM | IC50 [4]: > 1650 µM | IC50 [5]: > 1650 µM | EC50 [6]: > 1650 µM | IC50 [7]: > 1650 µM | IC50 [8]: > 1650 µM | IC50 [9]: 1490 µM | EC50 [10]: > 1650 µM | IC50 [11]: > 1650 µM | IC50 [12]: > 1650 µM | EC50 [13]: > 1650 µM

Nc1nc2c(ncn2COCCO)c(=O)[nH]1 [ACYCLOVIR]
EC50 [3]: > 1300 µM | EC50 [10]: 0.04 µM

COc1cccc2c1C(=O)c1c(O)c3c(c(O)c1C2=O)C[C@@](O)(C(=O)CO)C[C@@H]3O[C@H]1C[C@H](N)[C@H](O)[C@H](C)O1 [DOXORUBICIN]
IC50 [4]: 0.02 µM | IC50 [5]: 0.01 µM | IC50 [7]: 0.01 µM | IC50 [8]: 0.01 µM | IC50 [9]: 0.01 µM | IC50 [11]: 0.01 µM | IC50 [12]: 0.1 µM

N=C(N)N [GUANIDINE]
EC50 [1]: 125 µM

CN(Cc1cnc2nc(N)nc(N)c2n1)c1ccc(C(=O)N[C@@H](CCC(=O)O)C(=O)O)cc1 [METHOTREXATE]
IC50 [4]: 0.04 µM | IC50 [5]: 0.02 µM | IC50 [7]: 0.03 µM | IC50 [8]: 0.03 µM | IC50 [9]: 0.03 µM | IC50 [11]: 0.03 µM | IC50 [12]: 0.02 µM

Cc1cn([C@H]2C[C@H](N=[N+]=[N-])[C@@H](CO)O2)c(=O)[nH]c1=O [ZIDOVUDINE]
ED90 [2]: 0.003 µM

From ChEMBL document CHEMBL1125397, “Pyrazole-related nucleosides. Synthesis and antiviral/antitumor activity of some substituted pyrazole and pyrazolo[4,3-d]-1,2,3-triazin-4-one nucleosides” (1992)
